Source: ChEMBL document CHEMBL1151765, “Rational design of substituted diarylureas: a scaffold for binding to G-quadruplex motifs” (J Med Chem, 2008)
pEC50, pIC50: −log10 of the molar value. Calls of active or inactive are those of the source. No cut-off for these calls is given here.

Tests used:
MCF7 [1] = experiment: Cytotoxicity against human MCF7 cells after 96 hrs by SRB assay; assay type: functional, cell-based; conditions: MCF7, 96 h
[2] = Cytotoxicity against human WI38 cells after 96 hrs by SRB assay; assay type: cell-based; conditions: WI-38, 96 h
A549 [3] = experiment: Cytotoxicity against human A549 cells after 96 hrs by SRB assay; assay type: functional, cell-based; conditions: A549, 96 h
A549 [4] = experiment: Selectivity ratio of IC50 for human A549 cells to IC50 for human WI38 cells
[5] = Stabilization of d[G3(T2AG3)3] sequence of F21T telomeric G-quadruplex DNA assessed as change in melting temperature at 1 uM by FRET assay relative to BRACO-19 in presence of calf thymus DNA
Method in brief: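 F21T FRET melting with ligand at 1µM in the presence of calf thymus DNA competitor at increasing bp concentrations. Retained stabilization, from three experiments, normalized to the ligand's ΔTm with no competitor (100%) ± normalized sd.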

[6] = Stabilization of d[C3G3CG3CGCGAG3AG4AG2] sequence of c-kit2 G-quadruplex DNA assessed as change in melting temperature at 1 uM by FRET assay
Method in brief: (§1)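 Dual-labelled FAM/TAMRA oligos at 400nM in 60mM KCl potassium cacodylate buffer, pH 7.4, heated to 85 °C for 10 min, then cooled. Ligand added to 1µM; buffer alone as negative control. Excitation 450–495nm, emission read at 515–545nm every 0.5 °C from 30–100 °C. ΔTm is ligand Tm minus control Tm, from four experiments ± maximum sd; c-kit1 curves fitted to sigmoids.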

[7] = Stabilization of d[AGAG3AG2GCGCTG3AG2AG3GCT] sequence of c-kit1 G-quadruplex DNA assessed as change in melting temperature at 1 uM by FRET assay; method in brief: as §1
[8] = Stabilization of d[G3(T2AG3)3] sequence of F21T telomeric G-quadruplex DNA assessed as change in melting temperature at 1 uM by FRET assay
Method in brief: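 Dual-labelled oligo (5′-FAM, 3′-TAMRA) at 400nM in FRET buffer (60mM KCl, K cacodylate, pH 7.4), heated to 85 °C for 10 min, cooled to room temperature. Ligand added from DMSO dilution. Excitation 450–495nm, emission 515–545nm, read every 0.5 °C from 30–100 °C. ΔTm from four experiments: averaged ligand Tm minus averaged buffer-control Tm, ± maximum sd.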

[9] = target: T1, Telomerase reverse transcriptase (Homo sapiens, UniProt O14746); experiment: Inhibition of telomerase by TRAP-LIG assay
[10] = Selectivity ratio of equilibrium binding constant K for d[(AG3)2CGCTG3AG2AG3] sequence of c-kit1 G-quadruplex DNA to equilibrium binding constant K for d[CGA2T2CGTCTC2GA2T2CG] sequence of duplex DNA
Homo sapiens = species on record: Homo sapiens; experiment: Binding affinity to biotin-labeled human telomeric d[AG3(T2AG3)3] sequence by surface plasmon resonance analysis
Method in brief: (§2)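 Streptavidin chip with 5′-biotinylated DNA immobilized to 350-400 RU; blank reference flow cell. Run in 10mM HEPES, 100mM KCl, 3mM EDTA, P20 surfactant, pH 7.3, 25°C. Ligand 1nM to 10µM (from 20mM DMSO stock) injected at 50µl/min for 5–10 min to steady state, then 10 min buffer dissociation; glycine pH 2.0 regeneration between cycles.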

[11] = Binding affinity to biotin-labeled d[(AG3)2CGCTG3AG2AG3] sequence of c-kit1 G-quadruplex DNA by surface plasmon resonance analysis; method in brief: as §2
[12] = Selectivity ratio of equilibrium binding constant K for human telomeric d[AG3(T2AG3)3] sequence to equilibrium binding constant K for d[CGA2T2CGTCTC2GA2T2CG] sequence of duplex DNA
[13] = Binding affinity to biotin-labeled d[(CG3)2CGCGAG3AG4] sequence of c-kit2 G-quadruplex DNA by surface plasmon resonance analysis; method in brief: as §2
[14] = Binding affinity to biotin-labeled d[(AG3TG4)2A] sequence of c-myc G-quadruplex DNA by surface plasmon resonance analysis; method in brief: as §2
MCF7 [15] = experiment: Cytotoxicity against human MCF7 cells assessed as cell senescence at 10 uM after 1 week by beta-galactosidase assay; assay type: functional
MCF7 [16] = experiment: Cytotoxicity against human MCF7 cells assessed as population doubling at 10 uM after 1 week […] relative to control; assay type: functional
Method in brief: (§3)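 MCF7 cells (1×10^5) treated with sub-cytotoxic ligand concentrations for 1 week, biweekly dosing. Cells counted by haemocytometer; population doublings n = (log Pn – log P0)/log2. Values normalized to vehicle control (100%) ± sd, two independent concentrations per ligand.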

[17] = Selectivity ratio of equilibrium binding constant K for d[(CG3)2CGCGAG3AG4] sequence of c-kit2 G-quadruplex DNA to equilibrium binding constant K for d[CGA2T2CGTCTC2GA2T2CG] sequence of duplex DNA
MCF7 [18] = experiment: Cytotoxicity against human MCF7 cells assessed as cell senescence at 5 uM after 1 week by beta-galactosidase assay; assay type: functional
MCF7 [19] = experiment: Cytotoxicity against human MCF7 cells assessed as population doubling at 5 uM after 1 week […] relative to control; assay type: functional; method in brief: as §3
[20] = Binding affinity to biotin-labeled d[CGA2T2CGTCTC2GA2T2CG] sequence of duplex DNA by surface plasmon resonance analysis; method in brief: as §2
[21] = Selectivity ratio of equilibrium binding constant K for d[(AG3TG4)2A] sequence of c-myc G-quadruplex DNA to equilibrium binding constant K for d[CGA2T2CGTCTC2GA2T2CG] sequence of duplex DNA
[22] = target: T1, Telomerase reverse transcriptase; experiment: Inhibition of telomerase at 50 uM by TRAP-LIG assay relative to control
MCF7 [23] = experiment: Selectivity ratio of IC50 for human MCF7 cells to IC50 for human WI38 cells
[24] = Stabilization of d[(TA)2GC(TA)2T6(TA)2]GC(TA)2 sequence of duplex DNA assessed as change in melting temperature at 1 uM by FRET assay; method in brief: as §1

T1 sequence (O14746 whole entry): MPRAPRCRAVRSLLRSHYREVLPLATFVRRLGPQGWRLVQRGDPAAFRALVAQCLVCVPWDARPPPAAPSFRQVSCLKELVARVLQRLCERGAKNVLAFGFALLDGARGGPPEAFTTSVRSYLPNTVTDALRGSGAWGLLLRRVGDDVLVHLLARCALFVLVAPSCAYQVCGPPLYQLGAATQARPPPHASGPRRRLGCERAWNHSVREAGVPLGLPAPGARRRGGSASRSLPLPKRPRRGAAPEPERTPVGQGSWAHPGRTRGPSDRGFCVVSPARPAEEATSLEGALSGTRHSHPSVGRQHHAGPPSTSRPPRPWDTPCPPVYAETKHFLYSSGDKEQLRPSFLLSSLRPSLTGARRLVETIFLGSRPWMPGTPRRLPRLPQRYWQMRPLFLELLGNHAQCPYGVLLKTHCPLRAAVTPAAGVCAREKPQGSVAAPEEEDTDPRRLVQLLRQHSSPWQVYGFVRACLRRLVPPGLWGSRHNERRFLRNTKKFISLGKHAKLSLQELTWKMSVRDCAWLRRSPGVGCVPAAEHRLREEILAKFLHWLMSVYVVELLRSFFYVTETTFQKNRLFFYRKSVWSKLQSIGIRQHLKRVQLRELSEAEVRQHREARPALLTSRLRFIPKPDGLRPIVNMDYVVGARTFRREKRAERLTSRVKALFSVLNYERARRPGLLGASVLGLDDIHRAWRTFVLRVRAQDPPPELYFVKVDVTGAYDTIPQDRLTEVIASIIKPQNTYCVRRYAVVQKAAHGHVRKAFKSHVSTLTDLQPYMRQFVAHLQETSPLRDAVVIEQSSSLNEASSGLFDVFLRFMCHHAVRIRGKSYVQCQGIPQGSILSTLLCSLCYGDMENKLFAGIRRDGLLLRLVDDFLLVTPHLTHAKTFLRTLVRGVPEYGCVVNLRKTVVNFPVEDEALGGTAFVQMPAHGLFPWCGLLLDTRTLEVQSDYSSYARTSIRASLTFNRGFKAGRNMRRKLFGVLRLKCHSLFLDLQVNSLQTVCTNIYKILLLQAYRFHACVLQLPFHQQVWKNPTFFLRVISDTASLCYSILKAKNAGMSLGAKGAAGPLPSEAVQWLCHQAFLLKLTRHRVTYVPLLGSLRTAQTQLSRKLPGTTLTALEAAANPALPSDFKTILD

Structure (SMILES) | pIC50 (MCF7 [1]) | pIC50 [2] | pIC50 (A549 [3]) | Ratio IC50 (A549 [4]) | Activity [5] | change in melting temperature (ΔTm) [6] [°C] | change in melting temperature (ΔTm) [7] [°C] | change in melting temperature (ΔTm) [8] [°C] | change in melting temperature (ΔTm) [24] [°C] | other results
O=C(CN1CCCC1)Nc1ccc(NC(=O)c2ccc(NC(=O)Nc3ccc(C(=O)Nc4ccc(NC(=O)CN5CCCC5)cc4)cc3)cc2)cc1 | < 4.60 | < 4.60 | < 4.60 | 1 | – | – | – | – | – | –
O=C(CCCN1CCCC1)Nc1cccc(NC(=O)c2cccc(NC(=O)Nc3cccc(C(=O)Nc4cccc(NC(=O)CCCN5CCCC5)c4)c3)c2)c1 | 4.30 | 4.58 | < 4.30 | 0.5 | Active | 16.3 | 7.8 | 13.6 | – | –
C[n+]1ccc(-c2c3nc(c(-c4cc[n+](C)cc4)c4ccc([nH]4)c(-c4cc[n+](C)cc4)c4nc(c(-c5cc[n+](C)cc5)c5ccc2[nH]5)C=C4)C=C3)cc1 [TMPYP4 CHLORIDE] | – | – | – | – | – | – | – | – | – | pEC50 [9]: 5.05
O=C(CN1CCCC1)Nc1ccc(NC(=O)c2cccc(NC(=O)Nc3cccc(C(=O)Nc4ccc(NC(=O)CN5CCCC5)cc4)c3)c2)cc1 | 4.84 | 4.79 | < 4.30 | 0.3 | Active | 11.3 | 3.6 | 7.9 | – | Selectivity ratio [10]: > 400; KA (Homo sapiens): 1.4 ×10⁶ /M; KA [11]: 2.1 ×10⁶ /M; Selectivity ratio [12]: > 400; pEC50 [9]: < 4.30; KA [13]: 5.1 ×10⁶ /M; KA [14]: 14 ×10⁶ /M; Activity (MCF7 [15]): 1.7%; Activity (MCF7 [16]): 73.1%; Selectivity ratio [17]: > 400; Activity (MCF7 [18]): 1%; Activity (MCF7 [19]): 92.2%; KA [20]: < 1 ×10³ /M; Selectivity ratio [21]: > 400; inhibition [22]: 21%
O=C(CN1CCCC1)Nc1cccc(NC(=O)c2ccc(NC(=O)Nc3ccc(C(=O)Nc4cccc(NC(=O)CN5CCCC5)c4)cc3)cc2)c1 | < 4.30 | < 4.30 | < 4.30 | 1 | – | 2 | 0.7 | 1.8 | 2.5 | Ratio IC50 (MCF7 [23]): 1
O=C(CCCN1CCCC1)Nc1cccc(NC(=O)c2ccc(NC(=O)Nc3ccc(C(=O)Nc4cccc(NC(=O)CCCN5CCCC5)c4)cc3)cc2)c1 | 4.71 | < 4.60 | 4.71 | 1.3 | – | 6.5 | – | 3.3 | 5.5 | Ratio IC50 (MCF7 [23]): 1.3
O=C(CCCN1CCCC1)Nc1cc(NC(=O)Nc2cc(NC(=O)CCCN3CCCC3)cc(C(=O)Nc3ccccc3)c2)cc(C(=O)Nc2ccccc2)c1 | 4.62 | 4.96 | 4.51 | 0.4 | Active | 11.7 | 6.3 | 12.3 | 0.5 | –
O=C(CCN1CCCC1)Nc1cccc(NC(=O)c2cccc(NC(=O)Nc3cccc(C(=O)Nc4cccc(NC(=O)CCN5CCCC5)c4)c3)c2)c1 | 4.84 | 4.71 | < 4.30 | 0.4 | Active | 15.3 | 6.7 | 14.1 | 2.8 | –
